This note sets out measurements from ChEMBL document CHEMBL4373718, “Germacrane Sesquiterpenoids as a New Type of Anticardiac Fibrosis Agent Targeting Transforming Growth Factor β Type I Receptor” (J Med Chem, 2019).

Assay [1] deals with T1, TGF-beta receptor type-1 (Rattus norvegicus) (UniProt P80204).
T1 sequence (whole entry): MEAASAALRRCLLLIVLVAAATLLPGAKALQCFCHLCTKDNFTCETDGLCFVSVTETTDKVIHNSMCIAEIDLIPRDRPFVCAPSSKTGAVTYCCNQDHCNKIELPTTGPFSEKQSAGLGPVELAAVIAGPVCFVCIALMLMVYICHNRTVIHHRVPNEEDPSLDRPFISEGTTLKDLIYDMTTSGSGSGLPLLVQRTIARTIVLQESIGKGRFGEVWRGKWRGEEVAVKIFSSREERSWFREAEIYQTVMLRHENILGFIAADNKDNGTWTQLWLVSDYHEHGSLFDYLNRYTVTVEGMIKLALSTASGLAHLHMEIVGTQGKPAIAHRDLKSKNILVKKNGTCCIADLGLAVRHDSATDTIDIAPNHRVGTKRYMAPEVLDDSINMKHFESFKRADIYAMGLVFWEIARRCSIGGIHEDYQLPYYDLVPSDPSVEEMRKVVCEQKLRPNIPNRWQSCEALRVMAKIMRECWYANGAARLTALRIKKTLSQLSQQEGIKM
In words: Inhibition of TGFbeta1 receptor in TGFbeta1-stimulated Sprague-Dawley rat cardiac fibroblasts assessed as reduction in fibronectin expression at 50 uM measured after 12 hrs by Western blot analysis. The method in brief: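 Screen in primary rat cardiac fibroblasts: compounds at 50 µM or 10 µM given with 10 ng/mL TGFβ1 for 12 h. FN measured by Western blot with GAPDH loading control and densitometry. N=3 independent experiments.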

For assay [2], the target named is T1, TGF-beta receptor type-1 (Rattus norvegicus). In words: Inhibition of TGFbeta1 receptor in TGFbeta1-stimulated Sprague-Dawley rat cardiac fibroblasts assessed as reduction in fibronectin expression measured after 12 hrs by Western blot analysis. The method in brief:
(§1)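 Primary rat cardiac fibroblasts (passages 2–4, 3×10^5 per well) treated with compound plus 10 ng/mL TGFβ1 for 12 h; tested at 2.5, 5 and 10 µM. Lysates run on 10% SDS-PAGE (30 µg protein), probed for FN, α-SMA and collagen I/III, and quantified by densitometry against GAPDH. N=3 independent experiments.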
(In western blotting, separated proteins are transferred to a membrane and probed.)

Assay [3] has the same target. In words: Inhibition of TGFbeta1 receptor in TGFbeta1-stimulated Sprague-Dawley rat cardiac fibroblasts assessed as reduction in alpha-SMA expression measured after 12 hrs by Western blot analysis. In outline:
as §1

The target is the same in assay [4]. In words: Inhibition of TGFbeta1 receptor in TGFbeta1-stimulated Sprague-Dawley rat cardiac fibroblasts assessed as reduction in alpha-SMA mRNA expression at 2.5 to 10 uM measured after 12 hrs by qRT-PCR analysis. In outline: (§2)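 Primary rat cardiac fibroblasts (3×10^5 per well) treated with compound plus 10 ng/mL TGFβ1 for 12 h. Total RNA extracted and target transcripts measured by SYBR Green qRT-PCR, normalized to GAPDH.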
(Quantitative PCR measures a nucleic acid by following its amplification.)

The target is the same in assay [5]. The assay can be described thus: Inhibition of TGFbeta1 receptor in TGFbeta1-stimulated Sprague-Dawley rat cardiac fibroblasts assessed as reduction in collagen 1 mRNA expression at 2.5 to 10 uM measured after 12 hrs by qRT-PCR analysis. The method in brief:
as §2

For assay [6] the target is unchanged. The assay can be described thus: Inhibition of TGFbeta1 receptor in TGFbeta1-stimulated Sprague-Dawley rat cardiac fibroblasts assessed as reduction in Smad2 phosphorylation at 10 uM measured after 5 to 30 mins by Western blot analysis.
Assay [7] shares this target. In words: Inhibition of TGFbeta1 receptor in TGFbeta1-stimulated Sprague-Dawley rat cardiac fibroblasts assessed as reduction in Smad2 nuclear translocation at 10 uM measured after 5 mins by Western blot analysis. In outline:
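Primary rat cardiac fibroblasts treated with 10 µM compound plus 10 ng/mL TGFβ1 for 5 min. Nuclear and cytosolic fractions separated with a kit and Smad2/Smad3 measured by Western blot.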

For assay [8] the target is unchanged. The assay can be described thus: Inhibition of TGFbeta1 receptor in TGFbeta1-stimulated Sprague-Dawley rat cardiac fibroblasts assessed as reduction in Smad2 nuclear translocation at 10 uM measured after 5 mins by DAPI staining-based laser confocal microscopic analysis. The method in brief: (§3)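 Primary rat cardiac fibroblasts treated with 10 µM compound plus 10 ng/mL TGFβ1 for 5 min. Fixed in 4% PFA, permeabilized with 0.1% Triton X-100, blocked with goat serum. Stained with anti-Smad2 or anti-Smad3 overnight at 4 °C, then Alexa 594 secondary and DAPI nuclear stain. Imaged by confocal microscopy.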

Assay [9] has the same target. The assay can be described thus: Inhibition of TGFbeta1 receptor in TGFbeta1-stimulated Sprague-Dawley rat cardiac fibroblasts assessed as reduction in Smad3 nuclear translocation at 10 uM measured after 5 mins by DAPI staining-based laser confocal microscopic analysis. In outline: as §3
Assay [10] is filed under the species Rattus norvegicus. The assay can be described thus: Effect on TGFbeta2 receptor expression in TGFbeta1-stimulated Sprague-Dawley rat cardiac fibroblasts at 2.5 to 10 uM measured after 5 mins by Western blot analysis. Format: functional.
The target of assay [11] is T2, TGF-beta receptor type-1 (Homo sapiens, UniProt P36897).
T2 sequence (P36897 whole entry): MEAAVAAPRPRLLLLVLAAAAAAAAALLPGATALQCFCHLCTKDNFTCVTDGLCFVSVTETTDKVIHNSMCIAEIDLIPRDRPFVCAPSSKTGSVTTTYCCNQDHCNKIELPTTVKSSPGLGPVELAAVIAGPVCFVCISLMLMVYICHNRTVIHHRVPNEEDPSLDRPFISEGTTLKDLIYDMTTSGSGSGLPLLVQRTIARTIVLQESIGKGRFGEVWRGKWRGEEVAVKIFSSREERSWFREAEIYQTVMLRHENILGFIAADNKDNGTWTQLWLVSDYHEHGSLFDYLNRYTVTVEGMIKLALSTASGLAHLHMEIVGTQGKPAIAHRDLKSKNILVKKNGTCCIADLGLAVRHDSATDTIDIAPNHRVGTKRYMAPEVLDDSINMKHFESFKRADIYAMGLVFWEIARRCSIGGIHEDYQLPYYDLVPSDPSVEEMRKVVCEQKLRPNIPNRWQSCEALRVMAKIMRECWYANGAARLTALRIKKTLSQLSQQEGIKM
In words: Inhibition of recombinant human N-terminal GST-tagged TGFbeta1 receptor (80 to end residues) expressed in baculovirus infected Sf9 insect cells using casein as substrate measured after 2 hrs by ADP-Glo assay. On the technique in general: In ADP-Glo the light output rises with the ADP produced.

The target of assay [12] is TGF-beta receptor type-2 (Homo sapiens) (UniProt P37173). In words: Inhibition of recombinant human N-terminal GST-tagged TGFbeta2 receptor (190 to end residues) expressed in baculovirus infected Sf9 insect cells up to 100 uM using MBP as substrate measured after 2 hrs by ADP-Glo assay. The method in brief: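 Recombinant human TβRII produced in Sf9 cells. Compound serially diluted from DMSO and incubated with enzyme, 50 µM ATP and 0.1 g/L MBP for 2 h at room temperature. Kinase activity read as ADP generated.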
Chain of TGF-beta receptor type-2 (Homo sapiens) (P37173 whole entry): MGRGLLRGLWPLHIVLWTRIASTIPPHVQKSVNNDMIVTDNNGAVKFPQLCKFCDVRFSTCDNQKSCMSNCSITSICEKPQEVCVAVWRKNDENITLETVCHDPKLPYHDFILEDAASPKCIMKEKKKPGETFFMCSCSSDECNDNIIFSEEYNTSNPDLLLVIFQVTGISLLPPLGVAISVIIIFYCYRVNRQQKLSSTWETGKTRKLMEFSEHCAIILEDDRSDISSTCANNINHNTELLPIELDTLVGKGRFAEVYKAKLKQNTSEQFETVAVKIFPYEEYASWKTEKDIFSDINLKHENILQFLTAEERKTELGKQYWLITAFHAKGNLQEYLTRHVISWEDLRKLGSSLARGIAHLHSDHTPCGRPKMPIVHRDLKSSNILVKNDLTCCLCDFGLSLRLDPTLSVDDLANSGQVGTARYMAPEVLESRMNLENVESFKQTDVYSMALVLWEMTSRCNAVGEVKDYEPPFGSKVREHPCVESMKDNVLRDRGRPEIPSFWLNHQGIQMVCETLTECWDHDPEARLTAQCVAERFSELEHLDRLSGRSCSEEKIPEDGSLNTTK

Assay [13] has as its system Rattus norvegicus. The assay can be described thus: Antifibrotic activity in abdominal aortic constriction Sprague-Dawley rat model of cardiac fibrosis assessed as decrease in heart collagen level at 5 mg/kg, ip administered once daily for 4 weeks measured post-last dose by Masson's trichrome staining-based histological analysis relative to control. Format: functional. Set-up: scale not given: the % may be the effect or the level left. The method in brief: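 Male SD rats (200–250 g) with abdominal aortic constriction (suture tied over a 21-G probe above the renal arteries), under pentobarbital 30 mg/kg ip. Dosed ip daily for 4 weeks. Vehicle was saline with 0.5% DMSO and 5% Kolliphor HS 15. Groups: sham, AAC, AAC+nifedipine 10 mg/kg, n=8 each. Formalin-fixed paraffin sections 4 µm thick; FN and α-SMA by immunohistochemistry, collagen by Masson's trichrome; stained area measured.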

Calls of active or inactive are those of the source. No cut-off for these calls is given here.

Take `C=C(C)[C@@H]1C/C=C(\C)C(=O)CCC2=C[C@@H]1OC2=O`: the “fibronectin reduction (active/not active)” value in assay [1] is “Active”. For the same molecule, the inhibition entry in [2] and in [3] was “Dose-dependent effect” throughout. Also, the inhibition entry in [4], in assay [5], in [6], in assay [7], in assay [8] and in [9] was “Active” in each case. In addition, in assay [10], the outcome was inactive. Also, the IC50 (commonly the concentration that inhibits the measured activity by half) in assay [11] was 0.0149 µM. In addition, the inhibition entry in assay [12] was “inactive”. In assay [13], the Activity came out at 65.6%.
